Measurements from publication PMC3215871 (Cancer Chemotherapy and Pharmacology, 2011).
Values joined by “and” are separate entries in the source; they are usually repeats but may differ in a detail not shown here. Equal values may be shown once. Read-outs that look alike come from different tables or passages of the source. Peptide text beside a SMILES is read from it. * marks the point of attachment. Cbz = O=C(OCc1ccccc1)*

Assays:
[1] = tested on: RPMI-8226 cells; experiment: Bortezomib–EGCG combination matrix, ATP luminescence cell viability; assay type: cell-based, human
[2] = Pharmacokinetics of EGCG in mice; assay type: in vivo; settings: for Cmax: read-out: mean Cmax
Procedure, shortened: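 Naïve female nude or male CB-17 SCID mice aged 5–8 weeks given EGCG in 0.9% saline: PO 50, IV 50 and 100, or SC 50 mg/kg. Cardiac blood taken under CO2 from 5 min to 48 h; EDTA plasma stabilised 1:1 with ascorbic acid/EDTA, stored at −80°C, assayed by LC/MS/MS. Concentrations at bortezomib dosing times projected from these profiles.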

[3] = tested on: CWR22 human prostate xenograft tumors; experiment: In vivo antitumor activity; parameters: species or system mice
Procedure, shortened: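 Male CB-17 SCID mice aged 5–8 weeks implanted SC in the flank (trocar) with CWR22 fragments; randomised at 150–250 mm3 (n = 9/group). EGCG 50 mg/kg IV or SC BIW for 7 doses; ascorbic acid 40 or 500 mg/kg PO QD for 22 days; vehicle 0.9% saline. Calipers BIW; volume = 0.5 × length × width². TGI from mean volumes versus control on day 22 or 25.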

[4] = target: T1, 20S proteasome (Mus musculus, UniProt O55234); experiment: 20S proteasome activity in blood, enzymatic assay; assay type: in vivo, mice; settings: for inhibition at 0.8 mg/kg: mouse
T1 sequence (O55234 60-264): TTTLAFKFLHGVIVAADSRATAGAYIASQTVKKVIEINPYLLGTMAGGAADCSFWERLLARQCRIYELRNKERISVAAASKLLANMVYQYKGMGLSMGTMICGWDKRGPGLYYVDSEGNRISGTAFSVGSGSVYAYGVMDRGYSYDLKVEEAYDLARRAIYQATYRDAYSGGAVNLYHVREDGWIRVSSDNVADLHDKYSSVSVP
Procedure, shortened: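 20S proteasome activity in blood measured by an enzymatic assay on samples taken 4 h after dosing. Schedules were bortezomib 0.8 mg/kg IV, EGCG 50 mg/kg IV alone, EGCG 50 mg/kg IV then bortezomib 2 min later, or EGCG 50 mg/kg SC then bortezomib 30 or 60 min later. Inhibition expressed relative to vehicle controls.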

[5] = target: T2, 20S proteasome (Homo sapiens, UniProt P28074); experiment: 20S proteasome activity in xenograft tumors, enzymatic assay; assay type: in vivo
T2 sequence (P28074 60-263): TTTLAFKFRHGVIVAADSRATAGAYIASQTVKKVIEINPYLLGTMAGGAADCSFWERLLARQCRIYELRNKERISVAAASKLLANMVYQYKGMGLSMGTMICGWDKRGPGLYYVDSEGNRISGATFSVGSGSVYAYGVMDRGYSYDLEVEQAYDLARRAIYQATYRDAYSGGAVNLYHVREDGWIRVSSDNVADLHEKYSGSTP
Procedure, shortened: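 CWR22 human prostate tumor fragments were implanted subcutaneously by trocar in the flank of male CB-17 SCID mice aged 5–8 weeks. Tumor-bearing mice received an IV dose of the test compound. At 4 h, tumors were collected and 20S proteasome activity was measured by an enzymatic assay. Inhibition is expressed as a mean percentage relative to vehicle-treated controls.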

[6] = tested on: phospho-β-catenin (Ser33/Ser37/Thr41), GADD34 and ATF3; experiment: Western blot of xenograft tumors for proteasome substrate and ER stress markers; assay type: in vivo, human; settings: 4 h
Procedure, shortened: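 CWR22 xenograft tumours harvested 4 h after dosing with bortezomib 0.8 mg/kg IV, EGCG 50 mg/kg IV, or EGCG (IV, then bortezomib 2 min later; SC, then bortezomib 30 or 60 min later). Western blots probed for phospho-β-catenin (Ser33/Ser37/Thr41), GADD34 and ATF3, compared with vehicle controls.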

[7] = cited from earlier work; for maximal plasma concentration: humans, 800 mg EGCG supplements
[8] = cited from earlier work
[9] = tested on: MM cell lines; settings: 10 nM bortezomib, several MM cell lines; cited from earlier work
[10] = tested on: glioblastoma cell line; settings: 20 μM EGCG, 20 nM bortezomib; cited from earlier work
[11] = tested on: mouse xenograft models of human MM; settings: cited from earlier work
[12] = cited from earlier work; remark: listed apart in the source
[13] = Pharmacokinetics of ascorbic acid; assay type: in vivo, mice; settings: for Cmax / Tmax: male, CB-17 SCID, mouse, po
Procedure, shortened: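 Male CB-17 SCID mice bearing CWR22 tumours (naïve mice also sampled) given ascorbic acid 40 or 500 mg/kg PO in 0.9% saline. Cardiac blood taken at 0.5–6 h into lithium heparin; plasma stabilised 1:1 with 10% metaphosphoric acid, stored at −80°C. LC/MS/MS in negative ion MRM mode (m/z 175.0/114.8).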

[14] = humans, oral dose of 1,250 mg; cited from earlier work
[15] = tested on: RPMI8226 cells; settings: cited from earlier work
[16] = human plasma, within an hour post-dose; cited from earlier work
[17] = iv, read-out: mean 20S proteasome inhibition

Structure (SMILES): O=C(O[C@@H]1Cc2c(O)cc(O)cc2O[C@@H]1c1cc(O)c(O)c(O)c1)c1cc(O)c(O)c(O)c1 [EGCG, epigallocatechin gallate]
- antagonism of 40 nM bortezomib ([1]; EGCG 3.8 μM): no antagonism
- cytotoxicity of EGCG on its own ([1]; EGCG 100 μM): cytotoxic
- impact on the cytotoxicity of bortezomib ([1]; EGCG concentrations of up to 0.4 μM): no impact
- EGCG concentration required for a substantial shift in the potency of bortezomib ([1]; RPMI8226 cell viability): > 1000 nM
- Projected plasma concentration of EGCG at the time of bortezomib dosing ([2]; 50 mg/kg IV EGCG, 2 min interval): 224 µM
- Projected plasma concentration of EGCG at the time of bortezomib dosing ([2]; 50 mg/kg SC EGCG, 30 min interval): 11 to 16 µM
- Projected plasma concentration of EGCG at the time of bortezomib dosing ([2]; 50 mg/kg SC EGCG, 60 min interval): 4 to 8 µM
- time plasma concentration remained higher than 3 μM ([2]; IV and SC dosing at 50 mg/kg): ~2 h
- maximal EGCG concentration ([2]; SC 50 mg/kg): > 25 µM
- EGCG plasma concentration ([2]; SC 50 mg/kg, 30 min post-dose, first study): 16.2 µM
- EGCG plasma concentration ([2]; SC 50 mg/kg, 30 min post-dose, second study): 11.3 µM
- EGCG plasma concentration ([2]; SC 50 mg/kg, 1 h post-dose, first study): 8.4 µM
- EGCG plasma concentration ([2]; SC 50 mg/kg, 1 h post-dose, second study): 3.9 µM
- EGCG plasma concentration ([2]; SC 50 mg/kg, 2 h post-dose, first study): 2.8 µM
- EGCG plasma concentration ([2]; SC 50 mg/kg, 2 h post-dose, second study): 2.5 µM
- mean plasma Tmax ([2]; SC 50 mg/kg, naïve male CB17 SCID mice, both studies): 0.083 h
- plasma levels of EGCG ([2]; after IV dosing (50 and 100 mg/kg), within 30 min of dosing): < 20 µM
- maximal plasma concentration ([2]; oral dosing 50 mg/kg): < 0.1 µM
- Cmax ([2]; SC 50 mg/kg, naïve male CB17 SCID mice, first study): 33.7 µM
- Cmax ([2]; SC 50 mg/kg, naïve male CB17 SCID mice, second study): 26 µM
- mean plasma Tmax ([2]; single oral dose 50 mg/kg, naïve female nude mice): 0.5 h
- TGI ([3]; EGCG 50 mg/kg IV BIW alone): −15.3%
- TGI ([3]; EGCG 50 mg/kg SC BIW single agent): 3.6%
- inhibition of proteasome activity compared with vehicle controls ([4]; blood, EGCG 50 mg/kg IV alone, 4 h (Fig. 4a)): No inhibition
- inhibition of proteasome activity compared with vehicle controls ([5]; tumor, EGCG 50 mg/kg IV alone, 4 h (Fig. 4a)): No inhibition
- levels of phospho-β-catenin, GADD34, and ATF3 ([6]; EGCG 50 mg/kg IV on its own): does not change levels
- EGCG concentration measured clinically ([7]; humans taking EGCG supplements): 0.6 to 3 µM
- maximal plasma concentration ([7]; taken after fasting): approximately 3 μM and 1,522 ng/ml
- maximal plasma concentration ([7]; taken with food): approximately 0.6 μM and 294 ng/ml
- plasma concentration ([8]; 50 mg/kg EGCG administered intragastrically, at 50 min): approximately 60 nM
- maximal plasma concentrations ([8]; mice, oral dosing of 50 and 80 mg/kg): 0.06 to 0.28 µM
- EGCG concentrations that antagonized the cytotoxic effect of bortezomib [9]: ≥ 2.5 µM
- effect on proteasome inhibition by bortezomib [10]: blocked proteasome inhibition
- effect on the antitumor effects of bortezomib ([11]; oral EGCG 25 or 50 mg/kg, bortezomib i.p. 0.5 mg/kg): inhibits the antitumor effects

Structure (SMILES): CC(C)C[C@@H](C=O)NC(=O)[C@H](CC(C)C)NC(=O)[C@H](CC(C)C)NC(=O)OCc1ccccc1 [MG-132] (Cbz-Leu-Leu-Leu-aldehyde)
- effect of EGCG on the proteasome inhibitor [12]: has no effect

Structure (SMILES): CC(C)C[C@H](NC(=O)[C@H](CC(C)C)NC(=O)[C@H](CC(C)C)NC(=O)OCc1ccccc1)B(O)O [MG-262]
- effect of EGCG on the proteasome inhibitor [12]: antagonizes

Structure (SMILES): O=C1O[C@H]([C@@H](O)CO)C(O)=C1O [ascorbic acid]
- Cmax ([13]; plasma, 40 mg/kg): 72.8 µM
- Tmax ([13]; plasma, 40 mg/kg): 4 h
- Cmax ([13]; plasma, 500 mg/kg): 193 µM
- Tmax ([13]; plasma, 500 mg/kg): 2 h
- time elevated plasma level above endogenous is maintained ([13]; oral dosing 40 and 500 mg/kg): at least 6 h
- levels of endogenous ascorbic acid ([13]; plasma, naïve or CWR22 tumor-bearing male CB-17 SCID mice): 48.3 to 59.2 µM
- TGI ([3]; ascorbic acid 40 mg/kg PO QD alone): −24.4%
- TGI ([3]; ascorbic acid 500 mg/kg PO QD alone): −15.5%
- maximal concentrations [14]: approximately 150 μM
- antagonism of the activity of bortezomib ([15]; 30 μM ascorbic acid, 5 and 10 nM bortezomib): partially antagonized
- antagonism of the activity of bortezomib ([15]; 250 μM ascorbic acid, 5–10 nM bortezomib): nearly complete antagonism
- effect on the antitumor effects of bortezomib ([11]; oral vitamin C 40 mg/kg/day, bortezomib IV 0.1 mg/kg): inhibits the antitumor effects

Structure (SMILES): CC(C)C[C@H](NC(=O)[C@H](Cc1ccccc1)NC(=O)c1cnccn1)B(O)O [bortezomib, reference compound]
- increase in the IC50 of bortezomib ([1]; 3.8 μM EGCG versus no EGCG): 2.5 fold
- IC50 ([1]; read-out: Btz IC50, RPMI-8226 cells, 48 h, EGCG 425 nM (0.4 μM)): 7 nM
- TGI ([3]; bortezomib 0.8 mg/kg IV BIW alone, vitamin C study (Fig. 5b)): 62.8%
- TGI ([3]; bortezomib 0.8 mg/kg IV BIW single agent, across EGCG studies, versus control): 53.9–58.9%
- inhibition at 0.8 mg/kg [4, 17]: 44%
- inhibition at 0.8 mg/kg ([4]; read-out: mean proteasome inhibition): 59%
- inhibition at 0.8 mg/kg [5, 17]: 52%
- levels of phospho-β-catenin, GADD34, and ATF3 compared with vehicle controls ([6]; bortezomib 0.8 mg/kg IV): elevated levels
- drop of plasma concentrations [16]: more than 10 fold
- effect of EGCG on the proteasome inhibitor [12]: antagonizes

Structure (SMILES): Cc1c(O)cccc1C(=O)N[C@@H](CSc1ccccc1)[C@H](O)CN1C[C@H]2CCCC[C@H]2C[C@H]1C(=O)NC(C)(C)C [nelfinavir]
- effect of EGCG on the proteasome inhibitor [12]: has no effect
